Measurements taken from ChEMBL document CHEMBL2417539, “1-substituted (Dibenzo[b,d]thiophen-4-yl)-2-morpholino-4H-chromen-4-ones endowed with dual DNA-PK/PI3-K inhibitory activity” (J Med Chem, 2013).
pIC50: −log10 of the molar value.

System: HeLa
Test: Antiproliferative activity against human HeLa cells assessed as cell survival ratio at 0.1 uM treated 1 hr before 2Gy ionizing radiation measured after 6 to 8 days by DMR clonogenic assay
Assay type: functional
Summary of the method: (§1)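 HeLa cells seeded in 6-well dishes, incubated overnight at 37 °C/5% CO2, pre-treated 1 h with vehicle or inhibitor (0.1 or 0.5 μM), then given 2 Gy X-ray IR and held overnight. Medium then replaced without compound and culture continued 6-8 days. Colonies Giemsa-stained and counted automatically. DMR = % survival (vehicle, 2 Gy) / % survival (compound, 2 Gy).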

SMILES | Ratio
O=C(CN1CCN(CCOCCO)CC1)Nc1ccc(-c2cccc3c(=O)cc(N4CCOCC4)oc23)c2sc3ccccc3c12 | 1.6
CN(C)CCN1CCN(CC(=O)Nc2ccc(-c3cccc4c(=O)cc(N5CCOCC5)oc34)c3sc4ccccc4c23)CC1 | 1.7
O=C(CCN1CCNCC1)Nc1ccc(-c2cccc3c(=O)cc(N4CCOCC4)oc23)c2sc3ccccc3c12 | 1
CN1CCCN(C(=O)COc2ccc(-c3cccc4c(=O)cc(N5CCOCC5)oc34)c3sc4ccccc4c23)CC1 | 1.1
C[C@@H]1CN(CCOc2ccc(-c3cccc4c(=O)cc(N5CCOCC5)oc34)c3sc4ccccc4c23)C[C@H](C)O1 | 1.1
O=C(CCNCCN1CCNC1=O)Nc1ccc(-c2cccc3c(=O)cc(N4CCOCC4)oc23)c2sc3ccccc3c12 | 1.1
O=C(CCNCC1CCCO1)Nc1ccc(-c2cccc3c(=O)cc(N4CCOCC4)oc23)c2sc3ccccc3c12 (stereo unspecified) | 2
CC(C)N1CCN(CCOc2ccc(-c3cccc4c(=O)cc(N5CCOCC5)oc34)c3sc4ccccc4c23)CC1 | 1.6
O=C(CCN1CCN(c2ccc(F)cc2)CC1)Nc1ccc(-c2cccc3c(=O)cc(N4CCOCC4)oc23)c2sc3ccccc3c12 | 1.5
O=C(CNCCN1CCNC1=O)Nc1ccc(-c2cccc3c(=O)cc(N4CCOCC4)oc23)c2sc3ccccc3c12 | 1.2
O=C(CCNCCCN1CCOCC1)Nc1ccc(-c2cccc3c(=O)cc(N4CCOCC4)oc23)c2sc3ccccc3c12 | 0.9
O=c1cc(N2CCOCC2)oc2c(-c3ccc(OCCNc4cccnc4)c4c3sc3ccccc34)cccc12 | 0.9
O=C(CNCc1ccncc1)Nc1ccc(-c2cccc3c(=O)cc(N4CCOCC4)oc23)c2sc3ccccc3c12 | 1.4
CN(C)CCN(C)CC(=O)Nc1ccc(-c2cccc3c(=O)cc(N4CCOCC4)oc23)c2sc3ccccc3c12 | 1.1
COCCNCC(=O)Nc1ccc(-c2cccc3c(=O)cc(N4CCOCC4)oc23)c2sc3ccccc3c12 | 1.2
O=C(CCN(CCO)CCO)Nc1ccc(-c2cccc3c(=O)cc(N4CCOCC4)oc23)c2sc3ccccc3c12 | 1
CN(C)CCN(C)CCC(=O)Nc1ccc(-c2cccc3c(=O)cc(N4CCOCC4)oc23)c2sc3ccccc3c12 | 1.2
CN(CC(N)=O)C(=O)COc1ccc(-c2cccc3c(=O)cc(N4CCOCC4)oc23)c2sc3ccccc3c12 | 0.9
O=C(CCN1CCOCC1)Nc1ccc(-c2cccc3c(=O)cc(N4CCOCC4)oc23)c2sc3ccccc3c12 | 2
COCCN(CCOC)CC(=O)Nc1ccc(-c2cccc3c(=O)cc(N4CCOCC4)oc23)c2sc3ccccc3c12 | 1.5
O=C(COc1ccc(-c2cccc3c(=O)cc(N4CCOCC4)oc23)c2sc3ccccc3c12)NCc1ccncc1 | 1
CN1CCCN(CC(=O)Nc2ccc(-c3cccc4c(=O)cc(N5CCOCC5)oc34)c3sc4ccccc4c23)CC1 | 1.7
CC(=O)N1CCN(C(=O)COc2ccc(-c3cccc4c(=O)cc(N5CCOCC5)oc34)c3sc4ccccc4c23)CC1 | 1
CN1CCCN(CCOc2ccc(-c3cccc4c(=O)cc(N5CCOCC5)oc34)c3sc4ccccc4c23)CC1 | 1.5
COc1ccc(CNCCC(=O)Nc2ccc(-c3cccc4c(=O)cc(N5CCOCC5)oc34)c3sc4ccccc4c23)cc1 | 1.7
CCN1CCCC1CNCC(=O)Nc1ccc(-c2cccc3c(=O)cc(N4CCOCC4)oc23)c2sc3ccccc3c12 (stereo unspecified) | 1.2
CCN1CCCC1CNCCC(=O)Nc1ccc(-c2cccc3c(=O)cc(N4CCOCC4)oc23)c2sc3ccccc3c12 (stereo unspecified) | 1.2

System: HeLa
Test: Antiproliferative activity against human HeLa cells assessed as cell survival ratio at 0.5 uM treated 1 hr before 2Gy ionizing radiation measured after 6 to 8 days by DMR clonogenic assay
Assay type: functional
Summary of the method: as §1

SMILES | Ratio
O=C(CN1CCN(CCOCCO)CC1)Nc1ccc(-c2cccc3c(=O)cc(N4CCOCC4)oc23)c2sc3ccccc3c12 | 3.2
CN(C)CCN1CCN(CC(=O)Nc2ccc(-c3cccc4c(=O)cc(N5CCOCC5)oc34)c3sc4ccccc4c23)CC1 | 5.9
O=C(CCN1CCNCC1)Nc1ccc(-c2cccc3c(=O)cc(N4CCOCC4)oc23)c2sc3ccccc3c12 | 1.5
CN1CCCN(C(=O)COc2ccc(-c3cccc4c(=O)cc(N5CCOCC5)oc34)c3sc4ccccc4c23)CC1 | 2
C[C@@H]1CN(CCOc2ccc(-c3cccc4c(=O)cc(N5CCOCC5)oc34)c3sc4ccccc4c23)C[C@H](C)O1 | 3.2
O=C(CCNCCN1CCNC1=O)Nc1ccc(-c2cccc3c(=O)cc(N4CCOCC4)oc23)c2sc3ccccc3c12 | 0.9
O=C(CCNCC1CCCO1)Nc1ccc(-c2cccc3c(=O)cc(N4CCOCC4)oc23)c2sc3ccccc3c12 (stereo unspecified) | 4.7
CC(C)N1CCN(CCOc2ccc(-c3cccc4c(=O)cc(N5CCOCC5)oc34)c3sc4ccccc4c23)CC1 | 6.3
O=C(CCN1CCN(c2ccc(F)cc2)CC1)Nc1ccc(-c2cccc3c(=O)cc(N4CCOCC4)oc23)c2sc3ccccc3c12 | 3.8
O=C(CNCCN1CCNC1=O)Nc1ccc(-c2cccc3c(=O)cc(N4CCOCC4)oc23)c2sc3ccccc3c12 | 1.2
O=C(CCNCCCN1CCOCC1)Nc1ccc(-c2cccc3c(=O)cc(N4CCOCC4)oc23)c2sc3ccccc3c12 | 1.4
O=c1cc(N2CCOCC2)oc2c(-c3ccc(OCCNc4cccnc4)c4c3sc3ccccc34)cccc12 | 1
O=C(CNCc1ccncc1)Nc1ccc(-c2cccc3c(=O)cc(N4CCOCC4)oc23)c2sc3ccccc3c12 | 5.5
CN(C)CCN(C)CC(=O)Nc1ccc(-c2cccc3c(=O)cc(N4CCOCC4)oc23)c2sc3ccccc3c12 | 5.7
COCCNCC(=O)Nc1ccc(-c2cccc3c(=O)cc(N4CCOCC4)oc23)c2sc3ccccc3c12 | 5.9
O=C(CCN(CCO)CCO)Nc1ccc(-c2cccc3c(=O)cc(N4CCOCC4)oc23)c2sc3ccccc3c12 | 0.8
CN(C)CCN(C)CCC(=O)Nc1ccc(-c2cccc3c(=O)cc(N4CCOCC4)oc23)c2sc3ccccc3c12 | 5.1
CN(CC(N)=O)C(=O)COc1ccc(-c2cccc3c(=O)cc(N4CCOCC4)oc23)c2sc3ccccc3c12 | 1.4
O=C(CCN1CCOCC1)Nc1ccc(-c2cccc3c(=O)cc(N4CCOCC4)oc23)c2sc3ccccc3c12 | 6.1
COCCN(CCOC)CC(=O)Nc1ccc(-c2cccc3c(=O)cc(N4CCOCC4)oc23)c2sc3ccccc3c12 | 7.9
O=C(COc1ccc(-c2cccc3c(=O)cc(N4CCOCC4)oc23)c2sc3ccccc3c12)NCc1ccncc1 | 1.1
CN1CCCN(CC(=O)Nc2ccc(-c3cccc4c(=O)cc(N5CCOCC5)oc34)c3sc4ccccc4c23)CC1 | 7.6
CC(=O)N1CCN(C(=O)COc2ccc(-c3cccc4c(=O)cc(N5CCOCC5)oc34)c3sc4ccccc4c23)CC1 | 1.6
CN1CCCN(CCOc2ccc(-c3cccc4c(=O)cc(N5CCOCC5)oc34)c3sc4ccccc4c23)CC1 | 3.6
COc1ccc(CNCCC(=O)Nc2ccc(-c3cccc4c(=O)cc(N5CCOCC5)oc34)c3sc4ccccc4c23)cc1 | 7.2
CCN1CCCC1CNCC(=O)Nc1ccc(-c2cccc3c(=O)cc(N4CCOCC4)oc23)c2sc3ccccc3c12 (stereo unspecified) | 5.9
CCN1CCCC1CNCCC(=O)Nc1ccc(-c2cccc3c(=O)cc(N4CCOCC4)oc23)c2sc3ccccc3c12 (stereo unspecified) | 1.7

Biological target: DNA-dependent protein kinase catalytic subunit (Homo sapiens, UniProt P78527)
Sequence (P78527 whole entry): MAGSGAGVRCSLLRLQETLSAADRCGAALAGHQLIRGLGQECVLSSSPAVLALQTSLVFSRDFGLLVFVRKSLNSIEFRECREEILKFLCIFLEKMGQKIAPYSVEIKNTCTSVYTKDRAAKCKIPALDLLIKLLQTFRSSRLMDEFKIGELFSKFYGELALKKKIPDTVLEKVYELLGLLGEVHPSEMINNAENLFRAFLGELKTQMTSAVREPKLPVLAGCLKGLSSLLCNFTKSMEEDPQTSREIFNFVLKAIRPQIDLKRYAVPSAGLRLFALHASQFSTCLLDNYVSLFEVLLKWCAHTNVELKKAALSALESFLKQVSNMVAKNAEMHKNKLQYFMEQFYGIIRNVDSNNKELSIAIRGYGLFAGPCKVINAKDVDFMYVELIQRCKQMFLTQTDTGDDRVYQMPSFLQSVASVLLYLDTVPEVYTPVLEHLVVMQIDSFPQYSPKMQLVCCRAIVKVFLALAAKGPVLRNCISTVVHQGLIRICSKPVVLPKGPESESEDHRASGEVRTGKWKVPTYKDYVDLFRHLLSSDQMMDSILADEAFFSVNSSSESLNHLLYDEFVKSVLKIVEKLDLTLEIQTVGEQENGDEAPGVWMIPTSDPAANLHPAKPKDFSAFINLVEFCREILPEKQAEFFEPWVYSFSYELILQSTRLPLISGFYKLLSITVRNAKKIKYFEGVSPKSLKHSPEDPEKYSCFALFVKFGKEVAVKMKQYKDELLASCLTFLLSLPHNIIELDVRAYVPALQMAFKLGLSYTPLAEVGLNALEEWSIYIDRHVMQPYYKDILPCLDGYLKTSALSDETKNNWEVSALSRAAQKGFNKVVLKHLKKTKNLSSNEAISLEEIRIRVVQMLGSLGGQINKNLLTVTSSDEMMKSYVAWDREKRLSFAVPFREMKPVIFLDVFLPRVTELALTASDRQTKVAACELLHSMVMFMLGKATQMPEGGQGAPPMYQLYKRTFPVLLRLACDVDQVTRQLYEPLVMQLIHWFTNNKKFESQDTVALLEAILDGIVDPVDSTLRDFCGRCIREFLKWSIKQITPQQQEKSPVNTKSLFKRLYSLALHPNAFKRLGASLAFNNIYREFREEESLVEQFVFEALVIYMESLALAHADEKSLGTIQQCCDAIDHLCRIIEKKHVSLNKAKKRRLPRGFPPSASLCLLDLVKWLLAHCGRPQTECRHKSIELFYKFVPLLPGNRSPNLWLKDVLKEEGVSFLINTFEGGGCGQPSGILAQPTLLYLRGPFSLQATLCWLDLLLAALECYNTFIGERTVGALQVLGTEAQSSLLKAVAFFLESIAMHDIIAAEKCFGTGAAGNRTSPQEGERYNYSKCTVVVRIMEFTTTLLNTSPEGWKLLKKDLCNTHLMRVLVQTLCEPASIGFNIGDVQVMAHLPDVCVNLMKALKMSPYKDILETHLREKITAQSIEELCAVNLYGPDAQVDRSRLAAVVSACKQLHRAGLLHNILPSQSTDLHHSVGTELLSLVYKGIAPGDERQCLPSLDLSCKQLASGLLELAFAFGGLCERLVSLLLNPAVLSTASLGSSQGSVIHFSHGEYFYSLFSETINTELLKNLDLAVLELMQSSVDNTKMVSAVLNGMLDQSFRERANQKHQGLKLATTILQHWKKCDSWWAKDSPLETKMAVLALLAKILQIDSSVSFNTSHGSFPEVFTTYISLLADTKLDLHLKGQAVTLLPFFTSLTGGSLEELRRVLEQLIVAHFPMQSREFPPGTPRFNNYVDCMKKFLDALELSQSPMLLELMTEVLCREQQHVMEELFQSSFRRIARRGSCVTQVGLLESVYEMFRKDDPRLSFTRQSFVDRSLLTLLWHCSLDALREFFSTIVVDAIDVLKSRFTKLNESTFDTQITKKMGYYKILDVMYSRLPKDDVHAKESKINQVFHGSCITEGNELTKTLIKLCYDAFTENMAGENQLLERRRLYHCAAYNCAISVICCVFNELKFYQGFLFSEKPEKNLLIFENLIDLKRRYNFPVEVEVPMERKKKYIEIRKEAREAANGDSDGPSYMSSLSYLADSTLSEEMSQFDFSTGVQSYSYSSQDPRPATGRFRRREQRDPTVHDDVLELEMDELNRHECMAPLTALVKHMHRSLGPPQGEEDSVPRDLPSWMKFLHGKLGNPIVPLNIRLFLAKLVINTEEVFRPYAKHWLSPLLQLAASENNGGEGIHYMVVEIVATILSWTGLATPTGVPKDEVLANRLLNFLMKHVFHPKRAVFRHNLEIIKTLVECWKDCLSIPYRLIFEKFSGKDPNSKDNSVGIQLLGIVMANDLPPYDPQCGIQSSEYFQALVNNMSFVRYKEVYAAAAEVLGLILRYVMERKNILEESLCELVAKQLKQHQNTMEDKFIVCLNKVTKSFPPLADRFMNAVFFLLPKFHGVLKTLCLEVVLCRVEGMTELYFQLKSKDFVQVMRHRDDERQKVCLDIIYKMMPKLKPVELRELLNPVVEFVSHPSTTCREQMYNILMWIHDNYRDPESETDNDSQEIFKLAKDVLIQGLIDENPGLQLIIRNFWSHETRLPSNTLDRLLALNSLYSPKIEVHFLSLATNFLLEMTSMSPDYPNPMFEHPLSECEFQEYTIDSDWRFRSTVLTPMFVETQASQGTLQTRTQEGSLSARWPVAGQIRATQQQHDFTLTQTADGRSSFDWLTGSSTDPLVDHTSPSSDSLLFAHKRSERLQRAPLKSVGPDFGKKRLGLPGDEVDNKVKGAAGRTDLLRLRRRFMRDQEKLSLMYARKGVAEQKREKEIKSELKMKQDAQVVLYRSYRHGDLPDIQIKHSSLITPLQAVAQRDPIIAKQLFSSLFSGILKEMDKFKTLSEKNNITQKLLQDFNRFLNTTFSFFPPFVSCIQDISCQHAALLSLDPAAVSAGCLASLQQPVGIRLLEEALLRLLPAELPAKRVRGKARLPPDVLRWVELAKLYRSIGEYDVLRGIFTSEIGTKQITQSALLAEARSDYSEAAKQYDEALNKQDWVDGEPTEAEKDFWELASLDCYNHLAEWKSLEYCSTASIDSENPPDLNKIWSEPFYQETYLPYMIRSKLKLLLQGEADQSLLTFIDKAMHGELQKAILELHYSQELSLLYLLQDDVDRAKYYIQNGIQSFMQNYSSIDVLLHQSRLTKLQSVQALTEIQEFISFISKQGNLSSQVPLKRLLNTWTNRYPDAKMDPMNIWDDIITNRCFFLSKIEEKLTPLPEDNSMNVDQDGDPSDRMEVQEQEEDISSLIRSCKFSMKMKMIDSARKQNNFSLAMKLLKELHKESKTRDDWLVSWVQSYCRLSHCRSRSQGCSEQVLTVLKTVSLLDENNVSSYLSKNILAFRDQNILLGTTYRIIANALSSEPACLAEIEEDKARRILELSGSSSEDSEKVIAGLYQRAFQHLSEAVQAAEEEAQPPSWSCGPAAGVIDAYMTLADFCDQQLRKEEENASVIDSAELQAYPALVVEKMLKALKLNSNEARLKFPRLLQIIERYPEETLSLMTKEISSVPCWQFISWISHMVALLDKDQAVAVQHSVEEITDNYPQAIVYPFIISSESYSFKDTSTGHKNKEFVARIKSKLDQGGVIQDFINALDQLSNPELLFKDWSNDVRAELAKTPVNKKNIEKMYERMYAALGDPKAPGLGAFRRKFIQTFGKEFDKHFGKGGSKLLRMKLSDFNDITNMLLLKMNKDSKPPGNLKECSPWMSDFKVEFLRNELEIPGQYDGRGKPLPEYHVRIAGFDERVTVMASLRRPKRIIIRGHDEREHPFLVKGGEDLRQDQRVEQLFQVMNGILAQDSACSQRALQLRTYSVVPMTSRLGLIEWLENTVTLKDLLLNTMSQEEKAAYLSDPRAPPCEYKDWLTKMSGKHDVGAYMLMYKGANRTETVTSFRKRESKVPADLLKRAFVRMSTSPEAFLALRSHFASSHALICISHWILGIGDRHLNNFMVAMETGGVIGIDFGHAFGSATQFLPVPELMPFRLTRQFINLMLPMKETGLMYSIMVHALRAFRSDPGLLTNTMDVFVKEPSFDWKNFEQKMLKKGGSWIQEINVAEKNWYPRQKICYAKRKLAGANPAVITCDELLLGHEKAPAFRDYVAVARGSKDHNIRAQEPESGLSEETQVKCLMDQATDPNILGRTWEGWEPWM
Test: Inhibition of human DNA-PK using GST-tagged p53N66 as substrate after 1 hr by ELISA-based chemiluminiscence assay

SMILES | pIC50
O=C(CN1CCN(CCOCCO)CC1)Nc1ccc(-c2cccc3c(=O)cc(N4CCOCC4)oc23)c2sc3ccccc3c12 | 8.22
CN(C)CCN1CCN(CC(=O)Nc2ccc(-c3cccc4c(=O)cc(N5CCOCC5)oc34)c3sc4ccccc4c23)CC1 | 8.00
O=C(CCN1CCNCC1)Nc1ccc(-c2cccc3c(=O)cc(N4CCOCC4)oc23)c2sc3ccccc3c12 | 7.43
CN1CCCN(C(=O)COc2ccc(-c3cccc4c(=O)cc(N5CCOCC5)oc34)c3sc4ccccc4c23)CC1 | 7.36
O=C(CCNCCN1CCNC1=O)Nc1ccc(-c2cccc3c(=O)cc(N4CCOCC4)oc23)c2sc3ccccc3c12 | 8.22
O=C(CCNCC1CCCO1)Nc1ccc(-c2cccc3c(=O)cc(N4CCOCC4)oc23)c2sc3ccccc3c12 (stereo unspecified) | 8.15
O=C(CCN1CCN(c2ccc(F)cc2)CC1)Nc1ccc(-c2cccc3c(=O)cc(N4CCOCC4)oc23)c2sc3ccccc3c12 | 7.52
O=c1cc(N2CCOCC2)oc2c(-c3ccc(OCCNc4cccnc4)c4c3sc3ccccc34)cccc12 | 8.70
O=C(CCN(CCO)CCO)Nc1ccc(-c2cccc3c(=O)cc(N4CCOCC4)oc23)c2sc3ccccc3c12 | 7.59
CN(C)CCN(C)CCC(=O)Nc1ccc(-c2cccc3c(=O)cc(N4CCOCC4)oc23)c2sc3ccccc3c12 | 7.11
CN(CC(N)=O)C(=O)COc1ccc(-c2cccc3c(=O)cc(N4CCOCC4)oc23)c2sc3ccccc3c12 | 7.96
COCCN(CCOC)CC(=O)Nc1ccc(-c2cccc3c(=O)cc(N4CCOCC4)oc23)c2sc3ccccc3c12 | 7.74
O=C(COc1ccc(-c2cccc3c(=O)cc(N4CCOCC4)oc23)c2sc3ccccc3c12)NCc1ccncc1 | 8.00
CN1CCCN(CCOc2ccc(-c3cccc4c(=O)cc(N5CCOCC5)oc34)c3sc4ccccc4c23)CC1 | 8.00

Continued, values first:

pIC50 | SMILES
8.00 | C[C@@H]1CN(CCOc2ccc(-c3cccc4c(=O)cc(N5CCOCC5)oc34)c3sc4ccccc4c23)C[C@H](C)O1
8.52 | CC(C)N1CCN(CCOc2ccc(-c3cccc4c(=O)cc(N5CCOCC5)oc34)c3sc4ccccc4c23)CC1
8.15 | O=C(CNCCN1CCNC1=O)Nc1ccc(-c2cccc3c(=O)cc(N4CCOCC4)oc23)c2sc3ccccc3c12
8.05 | O=C(CCNCCCN1CCOCC1)Nc1ccc(-c2cccc3c(=O)cc(N4CCOCC4)oc23)c2sc3ccccc3c12
8.10 | O=C(CNCc1ccncc1)Nc1ccc(-c2cccc3c(=O)cc(N4CCOCC4)oc23)c2sc3ccccc3c12
7.24 | CN(C)CCN(C)CC(=O)Nc1ccc(-c2cccc3c(=O)cc(N4CCOCC4)oc23)c2sc3ccccc3c12
8.15 | COCCNCC(=O)Nc1ccc(-c2cccc3c(=O)cc(N4CCOCC4)oc23)c2sc3ccccc3c12
7.39 | O=C(CCN1CCOCC1)Nc1ccc(-c2cccc3c(=O)cc(N4CCOCC4)oc23)c2sc3ccccc3c12
7.26 | CN1CCCN(CC(=O)Nc2ccc(-c3cccc4c(=O)cc(N5CCOCC5)oc34)c3sc4ccccc4c23)CC1
7.80 | CC(=O)N1CCN(C(=O)COc2ccc(-c3cccc4c(=O)cc(N5CCOCC5)oc34)c3sc4ccccc4c23)CC1
8.05 | COc1ccc(CNCCC(=O)Nc2ccc(-c3cccc4c(=O)cc(N5CCOCC5)oc34)c3sc4ccccc4c23)cc1
7.52 | CCN1CCCC1CNCC(=O)Nc1ccc(-c2cccc3c(=O)cc(N4CCOCC4)oc23)c2sc3ccccc3c12 (stereo unspecified)
7.31 | CCN1CCCC1CNCCC(=O)Nc1ccc(-c2cccc3c(=O)cc(N4CCOCC4)oc23)c2sc3ccccc3c12 (stereo unspecified)
